High-throughput results: PubChem BioAssay, several laboratories
JNK3 blocker – JNK3 kinase activity inhibitors, primary screen, biochemical, human, purified enzyme | Mitogen-activated protein kinase 10 (Homo sapiens), P53779 | HTS | inhibition, % at 8 µM | 60,000 compounds, 0.61% hits | AID 746, 2007; in the data active = inhibition above about 17%
Target sequence (P53779 whole entry, looked up): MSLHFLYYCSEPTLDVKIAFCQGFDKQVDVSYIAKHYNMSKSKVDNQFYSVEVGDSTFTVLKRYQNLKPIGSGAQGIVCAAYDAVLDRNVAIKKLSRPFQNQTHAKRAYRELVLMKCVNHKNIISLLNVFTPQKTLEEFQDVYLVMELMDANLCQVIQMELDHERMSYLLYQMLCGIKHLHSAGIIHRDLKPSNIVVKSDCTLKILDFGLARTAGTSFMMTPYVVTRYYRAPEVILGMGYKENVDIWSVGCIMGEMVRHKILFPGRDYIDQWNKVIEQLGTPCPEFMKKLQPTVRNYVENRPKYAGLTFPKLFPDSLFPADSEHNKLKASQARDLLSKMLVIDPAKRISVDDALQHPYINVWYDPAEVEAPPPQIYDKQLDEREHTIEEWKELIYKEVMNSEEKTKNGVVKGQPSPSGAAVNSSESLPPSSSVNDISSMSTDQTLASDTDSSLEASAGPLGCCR
Her2 expr inh – inhibitors of Her2 protein expression, primary screen, SKBR-3 cells, AlphaScreen, 66K library. Receptor tyrosine-protein kinase erbB-2 (Homo sapiens), P04626. SKBR-3 HER2 protein level, 18-24 h; active compounds read low. HER2 level % of control, % at 10 µM. 65,000 compounds, 0.69% hits. AID 645, 2007;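 active = HER2 level under 5% of the carrier-only control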;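 note: lower value means stronger loss of Her2 protein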
M1 agonist – M1 muscarinic receptor agonists, primary screen, CHO-M1 cells, Fluo-4 calcium, agonist mode | Fluo-4 calcium fluorescence; active compounds read high | B-score at 10 µM | 64,000 compounds, 3% hits;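 active = fluorescence rise, raw or as B-score row- and column-corrected plate score, outside the 99.7% band of its plate's samples, either direction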
HEK293 NFkB inh – inhibitors of PMA/ionomycin-induced NF-kB reporter, primary screen, antigen receptor NF-kB inhibitor project, cell-based, HEK-293 luciferase reporter, luminescence; HEK-293 NF-kB luciferase reporter; inhibition, % at 3 µM; 62,000 compounds, 0.21% hits; AID 465, 2006;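 active = inhibition above the mean of all tested compounds plus 3 SD, cut at about 40% in these data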
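System: NF-kB luciferase reporter HEK-293 cells | Replication: Single test | Control set: DMSO vs reference inhibitor | Evaluation: % inhibition | Schedule: 1 h pretreatment, 16 h stimulation, 37 °C | Probe or stimulus: PMA with ionomycin | Compound dosing: One dose, 3 µM | Detection: Luciferase luminescence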
BAP1 inh – inhibitors of BAP1 deubiquitinase, primary screen, biochemical, Ub-AMC fluorescence, kinetic; Ubiquitin carboxyl-terminal hydrolase BAP1 (Homo sapiens), Q92560; recombinant BAP1, Ub-AMC hydrolysis fluorescence kinetic; active compounds read low; calls only at 20 µM; 72,000 compounds, 0.48% hits;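 active = activity remaining at or below 50% of control, provided the compound also passes the data quality filters; inactive = the rest, including low values that fail the filters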
M1 antag – antagonists of rat M1 muscarinic receptor; Muscarinic acetylcholine receptor M1 (Rattus norvegicus), P08482; CHO-M1 cells, Fluo-4 calcium, ACh EC80 antagonist mode; active compounds read low; B-score at 10 µM; 64,000 compounds, 3.4% hits; AID 628, 2007;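 active = calcium fluorescence response, raw or row-and-column corrected B-score, differing from the plate sample mean either way at a set confidence level, mostly lower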
M1 antag conf – rat M1 muscarinic receptor antagonists, confirmation, CHO cells, Fluo-4 calcium, duplicate; shares compounds with M1 antag; ACh EC80 antagonism; active compounds read low; calcium response (max-min fluorescence) at 10 µM; 1,700 compounds, 43% hits;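 active = calcium response below the same-plate mean of wells given acetylcholine alone at its 80%-effect dose, minus 3 SD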
mGluR4 antag – human mGluR4 response to M1 antagonist hits, M1 allosteric modulator project, cell-based, antagonist mode, secondary assay 1; shares compounds with M1 antag; CHO-mGluR4 calcium flux, Fluo-4 fluorescence, glutamate EC80; active compounds read low; fluorescence response (max-min) at 10 µM; 1,700 compounds, 0.9% hits; AID 678, 2007;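 active = fluorescence response below the plate's average for near-maximal glutamate wells, less 3 SD of those wells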;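 note: raw unnormalized fluorescence span taken in the window right after glutamate addition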
Numbers stand for hits; - = inactive; . = not tested or not shown. Most compounds without a hit are left out; they make up all but 6.6% or so of the library.

SMILES	JNK3 blocker	Her2 expr inh	M1 agonist	HEK293 NFkB inh	BAP1 inh	M1 antag	M1 antag conf	mGluR4 antag
Cn1c(SCC(=O)N2CCCCC2)nc2c([nH]c3ccccc32)c1=O	-	-	-	-	-	-3.5	443	-
N=c1c(S(=O)(=O)c2ccccc2)cc2c(=O)n3ccccc3nc2n1CCN1CCOCC1	.	-	-	-	-	-	.	.
Cc1cc(N)n(-c2ccccc2)n1	.	-	-	.	.	-	.	.
COc1ccc(OC)c(CNC(=O)C2CCN(S(=O)(=O)N3CCCC3)CC2)c1	-	-	-	-	-	-	.	.
Cc1cc(Nc2nnnn2-c2ccccc2)n(-c2ccc(Cl)cc2)n1	-	-	-	-	-	-	.	.
Clc1cc(Br)ccc1OCCOCCN1CCOCC1	-	-	-	-	-	-0.73	-	-
Cc1onc(-c2c(F)cccc2Cl)c1C(=O)Nc1nnc(C2CC2)s1	-	-	-	-	-	-4.12	481	-
c1ccc2c(c1)[nH]c1c(N3CCSCC3)ncnc12	-	-	-	.	-	-2.9	-	-
O=C(CSc1nc2c(c(=O)n1-c1ccc(F)cc1)SCC2)Nc1ccc2c(c1)OCO2	.	-	-	-	.	-	.	.
COc1cc(-c2nnc3sc(C4CCCCC4)nn23)cc(OC)c1OC	-	-	-	-	-	-	.	.
CC(C)(C)c1ccc(OCC(=O)Nc2ccc3oc(-c4ccc(F)cc4)nc3c2)cc1	.	.	.	.	-	.	.	.
CC1CCN(CCc2nc3cc(NC(=O)Nc4ccccc4)ccc3n2C)CC1	-	-	-	-	-	-10	302	-
N=c1c2c3c(sc2nc2n1CCC2)CCCC3	-	-	-	-	-	-1.93	-	-
CCOC(=O)N1CCC(NC(=O)CN2C(=O)C(CC)Oc3ccc(C)cc32)CC1 (configuration not stated)	-	-	-	-	-	-5.72	-	-
COc1ccc(NC(=O)c2ccc(CN3CCN(c4ccccc4)CC3)cc2)cc1OC	-	-	-	-	-	-2.73	-	-
CCc1oc2cc(OC(C)C)ccc2c(=O)c1-c1ccc2c(c1)OCCO2	.	.	.	.	-	.	.	.
O=C1NCCCc2nc(Oc3ccccc3)sc21	-	-	-	-	-	-3.27	-	-
CCc1nc(SCC(N)=O)c2c(=O)n(C)c(=O)n(C)c2n1	-	-	-	-	-	-	.	.
CC(C)=CCC/C(C)=C/CCC(C)NCCN1CCNCC1 (configuration not stated)	-	-	-	-	-	-6.6	390	-
O=C1C(C=NCc2ccco2)=C(O)c2ccccc21	-	-	-	-	-	-	.	.
CCCCOc1ccc(S(=O)(=O)NC(C)c2ccccc2)cc1 (configuration not stated)	.	.	.	.	-	.	.	.
CCC(C)NC(=O)c1cc2nc(-c3ccc(Br)cc3)cc(C(F)(F)F)n2n1 (configuration not stated)	.	.	.	.	-	.	.	.
CC(C)(C)c1cnnn1-c1ccc(NC(=O)c2ccc(Br)o2)cc1	.	-	-	-	-	-2.27	560	-
CCOC(=O)c1c(C)n(C)c2ccc(O)c(CN3CCC(C)CC3)c12	-	-	-	-	-	-2	-	-
Cc1cc(C(F)(F)F)c2c(N)c(C(=O)c3ccc(Cl)s3)sc2n1	.	.	.	.	-	.	.	.
SMILES	JNK3 blocker	Her2 expr inh	M1 agonist	HEK293 NFkB inh	BAP1 inh	M1 antag	M1 antag conf	mGluR4 antag
N#Cc1cn(Cc2ccccc2)c2ccccc12	-	-	-	-	-	-1.9	-	-
N#CCCN1CCN(S(=O)(=O)c2ccc(S(=O)(=O)NCc3ccccc3)cc2)CC1	-	-	-	-	-	-3.45	-	-
COc1ccc(C2C3C(=O)N(Cc4ccccc4)C(=O)C3ON2c2ccccc2)c(OC)c1OC (configuration not stated)	-	-	-	-	-	-2.9	-	-
CC(CS(=O)(=O)c1ccc(N)cc1)N1CCOCC1 (configuration not stated)	.	.	.	.	-	.	.	.
CCC(C)NC(=O)c1nn2c(c1Cl)NC(c1ccc(C)cc1)CC2C(F)(F)F (configuration not stated)	.	.	.	.	-	.	.	.
CN1CCN(c2ncnc3c2[nH]c2ccc(F)cc23)CC1	-	-	-	.	-	-6.2	-	-
CC1CCN(CCc2nc3cc(NS(=O)(=O)c4ccccc4)ccc3n2C)CC1	-	-	-	-	-	-6	415	-
CC(=O)Nc1ccc2nc(NC(=O)c3ccc(OC(C)=O)cc3)sc2c1	.	.	.	.	-	.	.	.
COc1ccccc1-c1c(C)nn2c(N3CCCCCC3)cc(C)nc12	-	-	-	-	-	-2.5	-	-
CC(=O)NC(=O)c1cc2ccccc2oc1=Nc1cccc2ccccc12	.	.	.	.	-	.	.	.
COC(=O)C1C(=O)c2c([nH]c(C(=O)OCCOC(C)C)c2C)CC1C (configuration not stated)	.	-	-	-	-	-2.9	-	-
CCSc1nc2cc(OC)c(OC)cc2c(=O)n1CC	-	-	-	-	-	-3.1	-	-
CCN(CC)c1ccc2cc(-c3nnc(Nc4ccccc4)s3)c(=O)oc2c1	.	.	.	.	-	.	.	.
O=C1CC(c2ccc(OC(F)(F)F)cc2)c2ccc3ccccc3c2N1 (configuration not stated)	.	.	.	.	-	.	.	.
CC1CCCC(C)N1CC(O)COc1ccc(Cl)cc1 (configuration not stated)	-	-	-	-	-	-3.2	501	-
CCOC(=O)CC1C(=O)NCCN1C(=O)Nc1ccccc1 (configuration not stated)	-	-	-	-	-	-2.2	-	-
O=C(Nc1ccc(Br)cc1)C(Cc1ccccc1)N1C(=O)c2ccccc2C1=O (configuration not stated)	.	.	.	.	-	.	.	.
O=C(OCCN1C(=O)c2ccc([N+](=O)[O-])cc2C1=O)C1CCCCC1	.	.	.	.	-	.	.	.
Cn1cc(C(=O)NCCN2CCN(c3ccccc3F)CC2)c2c3ccccc3n(C)c2c1=O	-	-	-	-	-	-4.33	-	-
Cc1cc(C(=O)N2CCN(C(c3ccccc3)c3ccccc3)CC2)on1	-	-	-	-	-	-1.35	361	-
CN(C)CCNc1c2c(c(C#N)c3nc4ccccc4n13)CCCC2	-	-	-	-	-	-4.7	377	-
